Experimental data taken from ChEMBL document CHEMBL3580644, “Synthesis of piperlongumine analogues and discovery of nuclear factor erythroid 2-related factor 2 (Nrf2) activators as potential neuroprotective agents” (J Med Chem, 2015).
Activity calls are given as the source filed them. No cut-off for these calls is given here.

What was measured:
[1] = Cytoprotection activity against H2O2-induced cytotoxicity in rat PC12 cells assessed as increase in cell viability at 20 uM pre-incubated for 24 hrs before H2O2 exposure for 12 hrs by MTT assay; type: functional, PC-12
[2] = Cytoprotection activity against 6-OHDA-induced cytotoxicity in rat PC12 cells assessed as cell viability at 10 and 20 uM pre-incubated for 24 hrs before 6-OHDA exposure for 12 hrs by MTT assay; type: functional, PC-12
[3] = test system: PC-12; assay: Induction of antioxidant defense system in rat PC12 cells assessed as increase in Trx activity level incubated for 24 hrs by recombinant rat TrxR1 based assay; type: functional, cell-based
Method in brief: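 Cellular Trx activity: extract with 20 μg protein incubated 30 min at 37 °C in 100 mM Tris-HCl pH 7.4 with 0.3 mM insulin, 660 μM NADPH, 3 mM EDTA, 60 nM recombinant rat TrxR1; stopped with 1 mM DTNB in 6 M guanidine-HCl pH 8.0; A412 minus TrxR-free blank; % of DMSO control.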

[4] = Cytotoxicity against rat PC12 cells assessed as reduction in cell viability at 20 uM incubated for 24 hrs by MTT assay; type: cell-based; details: pc-12, 24 h
[5] = molecular target: T1, Nuclear factor erythroid 2-related factor 2 (Rattus norvegicus) (UniProt O54968); assay: Induction of Nrf2-mediated antioxidant genes expression in rat PC12 cells assessed as increase in NQO1 protein expression at 10 and 20 uM incubated for 20 hrs by Western blotting method; type: cell-based; details: PC-12
T1 sequence (whole entry): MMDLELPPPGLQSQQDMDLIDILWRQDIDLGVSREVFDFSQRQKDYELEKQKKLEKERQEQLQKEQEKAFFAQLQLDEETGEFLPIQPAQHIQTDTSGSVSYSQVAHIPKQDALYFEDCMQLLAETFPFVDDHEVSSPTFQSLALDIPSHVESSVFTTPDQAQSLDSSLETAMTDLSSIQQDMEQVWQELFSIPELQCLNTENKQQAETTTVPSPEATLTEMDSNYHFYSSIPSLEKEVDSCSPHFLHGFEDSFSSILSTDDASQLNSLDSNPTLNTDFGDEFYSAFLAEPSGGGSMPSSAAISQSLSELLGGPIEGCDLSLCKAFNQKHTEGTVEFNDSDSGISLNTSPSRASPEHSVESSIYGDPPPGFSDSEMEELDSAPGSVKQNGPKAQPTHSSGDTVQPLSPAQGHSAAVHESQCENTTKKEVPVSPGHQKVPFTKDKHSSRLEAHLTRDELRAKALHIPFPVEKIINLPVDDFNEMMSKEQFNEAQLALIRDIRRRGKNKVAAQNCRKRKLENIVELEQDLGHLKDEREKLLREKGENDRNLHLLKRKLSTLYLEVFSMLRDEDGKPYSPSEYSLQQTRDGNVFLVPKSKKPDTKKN

[6] = test system: PC-12; assay: Induction of antioxidant genes expression in rat PC12 cells assessed as increase in GCLC mRNA level at 20 uM incubated for 6 hrs by qRT-PCR method; type: functional, cell-based
Method in brief: (§1)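 PC12 cells, 1×10^6 per 60-mm dish, 1 day, then 20 μM compound for 0, 3, 6 and 12 h; total RNA isolated, quantified by 260/280 absorbance; mRNA by real-time RT-PCR normalized to GAPDH; mean ± SD of three independent experiments versus 0 h.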

[7] = molecular target: T1, Nuclear factor erythroid 2-related factor 2 (Rattus norvegicus); assay: Induction of Nrf2-mediated antioxidant genes expression in rat PC12 cells assessed as increase in HO1 protein expression at 10 and 20 uM incubated for 20 hrs by Western blotting method; type: cell-based; details: PC-12
[8] = Antioxidant activity assessed as DPPH radical scavenging activity at 20 uM incubated for 30 mins by spectrophotometry; type: physicochemical; details: 0.5 h
[9] = test system: PC-12; assay: Cytoprotection activity against 6-OHDA-induced oxidative stress in rat PC12 cells assessed as GSH level at pre-incubated for 24 hrs before 6-OHDA exposure for 12 hrs; type: functional, cell-based
Method in brief: (§2)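 Total glutathione: cells extracted in KPE buffer (0.1% Triton X-100, 0.6% sulfosalicylic acid, 5 mM EDTA, 0.1 M PBS pH 7.5), sonicated on ice, centrifuged 3000 g 4 min at 4 °C; supernatant assayed enzymatically. PC12 cells 1×10^6 in 60-mm dishes, compound 24 h; stress lines add 500 μM H2O2 or 200 μM 6-OHDA 12 h.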

[10] = test system: PC-12; assay: Induction of antioxidant genes expression in rat PC12 cells assessed as increase in NQO1 mRNA level at 20 uM incubated for 6 hrs by qRT-PCR method; type: functional, cell-based; method in brief: as §1
[11] = Cytotoxicity against human L02 cells assessed as reduction in cell viability at 20 uM to 100 uM incubated for 24 hrs by MTT assay; type: cell-based; details: l02, 24 h
[12] = molecular target: T1, Nuclear factor erythroid 2-related factor 2 (Rattus norvegicus); assay: Induction of Nrf2-mediated antioxidant genes expression in rat PC12 cells assessed as increase in Trx1 protein expression at 10 and 20 uM incubated for 20 hrs by Western blotting method; type: cell-based; details: PC-12
[13] = test system: PC-12; assay: Induction of antioxidant genes expression in rat PC12 cells assessed as increase in TrxR1 mRNA level at 20 uM incubated for 6 hrs by qRT-PCR method; type: functional, cell-based
Method in brief: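 PC12 cells (1×10^6 per 60-mm dish) seeded 1 day, then exposed to 20 μM compound for 0, 3, 6 and 12 h. Total RNA isolated and quantified by 260/280 absorbance. Transcripts measured by qRT-PCR, normalized to GAPDH internal control, compared against 0 h control. Means ± SD of three independent experiments.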

[14] = test system: PC-12; assay: Cytoprotection activity against 6-OHDA-induced cytotoxicity in rat PC12 cells assessed as cell viability at 10 and 20 uM pre-incubated for 24 hrs before 6-OHDA exposure for 12 hrs in presence of non-trageting shRNA by MTT assay; type: functional, cell-based
[15] = test system: PC-12; assay: Cytoprotection activity against H2O2-induced oxidative stress in rat PC12 cells assessed as GSH level at pre-incubated for 24 hrs before H2O2 exposure for 12 hrs; type: functional, cell-based; method in brief: as §2
[16] = test system: PC-12; assay: Induction of antioxidant defense system in rat PC12 cells assessed as increase in TrxR activity level incubated for 24 hrs by Escherichia coli Trx based assay; type: functional, cell-based
Method in brief: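 Cellular TrxR activity: extract with 20 μg protein incubated 30 min at 37 °C in 100 mM Tris-HCl pH 7.4 containing 0.3 mM insulin, 660 μM NADPH, 3 mM EDTA, 4 μM E. coli Trx; stopped with 1 mM DTNB in 6 M guanidine-HCl pH 8.0; A412 minus Trx-free blank; % of DMSO control.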

[17] = test system: PC-12; assay: Induction of antioxidant genes expression in rat PC12 cells assessed as increase in GCLM mRNA level at 20 uM incubated for 6 hrs by qRT-PCR method; type: functional, cell-based; method in brief: as §1
[18] = test system: PC-12; assay: Induction of antioxidant genes expression in rat PC12 cells assessed as increase in Trx1 mRNA level at 20 uM incubated for 3 hrs by qRT-PCR method; type: functional, cell-based; method in brief: as §1
[19] = test system: PC-12; assay: Cytoprotection activity against 6-OHDA-induced cytotoxicity in rat PC12 cells assessed as cell viability at 10 and 20 uM pre-incubated for 24 hrs before 6-OHDA exposure for 12 hrs by LDH release assay; type: functional, cell-based
[20] = test system: PC-12; assay: Induction of antioxidant genes expression in rat PC12 cells assessed as increase in HO1 mRNA level at 20 uM incubated for 6 hrs by qRT-PCR method; type: functional, cell-based; method in brief: as §1

Activity [5] | Activity [7] | Activity [8] | Activity [12] | Structure (SMILES) | Activity [1] [%] | Activity [2] [%] | Activity [3] | Activity [4] | Activity [6] | Activity [9] | Activity [10] | Activity [11] | Activity [13] | Activity [14] | Activity [15] | Activity [16] | Activity [17] | Activity [18] | Activity [19] | Activity [20]
Active | Active | Not Active | Active | COc1cc(/C=C/C(=O)N2CCCCC2=O)cc(OC)c1OC | 75 | 75 | Active | Non-toxic | Active | Active | Active | Non-toxic | Active | Active | Active | Active | Active | Active | Active | Active
Active | Active | Not Active | Active | COc1ccc(/C=C/C(=O)N2CCCC2=O)cc1 | 80 | 75 | Active | Non-toxic | Active | Active | Active | Non-toxic | Active | Active | Active | Active | Active | Active | Active | Active
